Test results from ChEMBL document CHEMBL1124010, “Synthesis and pharmacology of trans-4-n-propyl-3,4,4a,10b-tetrahydro-2H,5H-1-benzopyrano[4,3-b ]-1,4-oxazin-7- and -9-ols: the significance of nitrogen pKa values for central dopamine receptor activation” (J Med Chem, 1988).
The source made the active and inactive calls. No cut-off for these calls is given here.

Experiments:
[1] = Ionization constant in presence of nitrogen; format: physicochemical; details: read-out: pKa1
Method in brief: (§1)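 pKa was determined by the Albert and Serjeant method, as the mean of three to four determinations.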

[2] = Ionization constant in presence of hydroxyl; format: physicochemical; details: read-out: pKa2; method in brief: as §1
[3] = Partition coefficient in octanol-buffer at a pH 7.4; format: physicochemical
Method in brief: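 Distribution between 1-octanol and Na⁺/K⁺-phosphate buffer at pH 7.4, each phase presaturated with the other. Tubes were shaken closed and phases separated by centrifugation. Concentrations were measured by HPLC (C18) with electrochemical detection.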

Rattus norvegicus [4] = test: In Vivo effect on concentration of HVA in rat striatum at 1 umol/kg; format: functional
Rattus norvegicus [5] = test: In Vivo effect on concentration of DOPAC in rat striatum at 1 umol/kg; format: functional
Rattus norvegicus [6] = test: In Vivo effect on concentration of HVA in rat striatum at dose of 10 umol/kg administered intraperitoneally; format: functional
Method in brief: (§2)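 Female Wistar-derived rats (180–220 g) were given drug ip in saline and killed by cervical dislocation 1 h later. Striata were frozen and homogenized in 0.1 M perchloric acid, then centrifuged (3000g, 7 °C, 15 min). DOPAC and HVA were purified on Sephadex G10, separated by RP18 HPLC with electrochemical detection, and expressed as % of control.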

Rattus norvegicus [7] = test: In Vivo effect on concentration of DOPAC in rat striatum at dose of 10 umol/kg administered intraperitoneally; format: functional; method in brief: as §2
Rattus norvegicus [8] = test: In Vivo effect of agonist on the induction of stereotypy (continuous sniffing behavior in rat) at 10 umol/kg
D(2) dopamine receptor = D(2) dopamine receptor (Rattus norvegicus, UniProt P61169); test: Potency to displace the specific in vitro binding of [3H]DP-5,6-ADTN to rat striatal membrane; parameters: species or system Striatum
Method in brief: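 Homogenized, washed rat striatal membranes were incubated with [³H]-DP-5,6-ADTN. Nonspecific binding was defined with 10⁻⁶ M (+)-butaclamol. Competitor was tested over 10⁻¹¹–10⁻⁴ M, in triplicate.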

Rattus norvegicus [9] = test: In Vivo effect on concentration of DOPAC in rat striatum at dose of 0.4 umol/kg administered intraperitoneally; format: functional
Rattus norvegicus [10] = test: In Vivo effect of agonist on the induction of stereotypy (continuous sniffing behavior in rat) ED50
Rattus norvegicus [11] = test: In Vivo effect on concentration of HVA in rat striatum at dose of 0.4 umol/kg administered intraperitoneally; format: functional
Rattus norvegicus [12] = test: In Vivo effect of agonist on the induction of stereotypy (continuous sniffing behavior in rat) at 10 umol/kg; Inactive; format: functional, organism-based
[13] = target: Dopamine D2 receptor (Bos taurus); test: Potency to displace the specific in vitro binding of [3H]N-0437 to calf striatal membrane
Rattus norvegicus [14] = test: In Vivo effect of agonist on the induction of stereotypy (continuous sniffing behavior in rat) at 0.4 umol/kg; format: functional
Rattus norvegicus [15] = test: In vivo effect on concentration of DOPAC in rat striatum at dose of 10 umol/kg administered intraperitoneally; format: functional; method in brief: as §2

Sequence of D(2) dopamine receptor (P61169 whole entry): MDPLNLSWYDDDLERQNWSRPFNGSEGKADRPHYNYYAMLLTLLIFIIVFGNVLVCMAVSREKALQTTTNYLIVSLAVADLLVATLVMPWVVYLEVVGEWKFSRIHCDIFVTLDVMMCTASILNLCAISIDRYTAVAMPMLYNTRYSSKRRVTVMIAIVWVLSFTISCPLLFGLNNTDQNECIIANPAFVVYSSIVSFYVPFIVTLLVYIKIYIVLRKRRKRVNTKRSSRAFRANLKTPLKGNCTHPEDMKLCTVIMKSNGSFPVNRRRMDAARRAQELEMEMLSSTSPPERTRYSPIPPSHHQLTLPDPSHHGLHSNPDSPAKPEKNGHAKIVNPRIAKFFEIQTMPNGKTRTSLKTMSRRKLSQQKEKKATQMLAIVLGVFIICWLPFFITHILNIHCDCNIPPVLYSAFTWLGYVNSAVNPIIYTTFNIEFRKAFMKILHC

Work on CCCN(CCC)C1CCc2c(O)cccc2C1 (stereo not given) [5-OH-DPAT] yielded a pKa [1] of 9.4, a pKa [2] of 10.9 and a logD [3] of 1.53. It also gave a Control (Rattus norvegicus [4]) of 60% and a Control (Rattus norvegicus [5]) of 73%.
Molecule CN1CCc2cccc3c2[C@H]1Cc1ccc(O)c(O)c1-3 [APOMORPHINE] has a Control (Rattus norvegicus [6]) of 40%, a Control (Rattus norvegicus [7]) of 48% and an ED50 (Rattus norvegicus [8]) of 2.3 µmol/kg.
Work on CCCN(CCC)C1COc2c(O)cccc2C1 (stereo not given) yielded a pKa [1] of 8.2, a pKa [2] of 9.9 and a logD [3] of 2.44. For the same molecule, the IC50 (D(2) dopamine receptor) was 4 nM.
For CCCN1CCO[C@@H]2c3cc(O)ccc3CC[C@H]21 [NAXAGOLIDE], the Control (Rattus norvegicus [9]) was 67%, the ED50 (Rattus norvegicus [10]) was 0.5 µmol/kg and the pKa [1] was 7.5. The Control (Rattus norvegicus [11]) was 44%, the pKa [2] was 10.9 and the logD [3] was 2.09. It also gave an IC50 (D(2) dopamine receptor) of 3 nM.
In the case of CCCN1CCO[C@@H]2c3cccc(O)c3OC[C@H]21, the pKa [1] is reported as 5.8, the ED50 (Rattus norvegicus [12]) is reported as “inactive” and the IC50 [13] is reported as 8900 nM. For the same molecule, the Control (Rattus norvegicus [6]) was 110%, the Control (Rattus norvegicus [7]) was 108% and the pKa [2] was 10.2. For the same molecule, the logD [3] was 1.93 and the IC50 (D(2) dopamine receptor) was 2920 nM.
In the case of CCCN(CCC)C1COc2ccc(O)cc2C1 (stereo not given), the pKa [1] is reported as 8.1, the pKa [2] is reported as 9.6 and the logD [3] is reported as 2.39.
Work on CCCN1CCO[C@@H]2c3cccc(O)c3CC[C@H]21 yielded a Control (Rattus norvegicus [9]) of 101%, a pKa [1] of 7.4 and an IC50 [13] of 24 nM. It also gave a Control (Rattus norvegicus [11]) of 86%, an ED50 (Rattus norvegicus [14]) of 7.5 mg/kg and a pKa [2] of 10.5. For the same molecule, the logD [3] was 2.22 and the IC50 (D(2) dopamine receptor) was 75 nM.
Work on CCCN(CCC)C1CCc2ccc(O)cc2C1 (stereo not given) yielded a pKa [1] of 9.4, a pKa [2] of 10.7 and a logD [3] of 1.45. The Control (Rattus norvegicus [4]) was 56% and the Control (Rattus norvegicus [5]) was 72%.
In the case of CCCN1CCO[C@@H]2c3cc(O)ccc3OC[C@H]21, the Control (Rattus norvegicus [15]) is reported as 100%, the pKa [1] is reported as 6.1 and the ED50 (Rattus norvegicus [12]) is reported as “inactive”. The Control (Rattus norvegicus [6]) was 100%, the pKa [2] was 10.3 and the logD [3] was 1.97. It also gave an IC50 (D(2) dopamine receptor) of 3070 nM.
